High-throughput results as filed in PubChem BioAssay.
Sampled rows, rich in hits. Any-hit rate of the full collection: about 7.1%.
HUVEC prolif 384: inhibitors of human endothelial cell proliferation | 86,000 tested, 1.1% active | HUVEC proliferation, CellTiter-Glo luminescence, 72 h; stronger effect = lower value | viability, % at 10 µM (by protocol);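 active = viability at or below 30%; inactive = viability above 30%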;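 also: 100% = median luminescence of DMSO-only cell control wells on each plate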
Cav32 inh: blocks human Cav3.2 T-type calcium channel. O95180. Cav3.2-expressing cells, Fluo-4 calcium fluorescence FDSS; stronger effect = lower value. B-score at 10 µM. 100,000 tested, 4% active;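 active = single-dose well whose peak fluorescence ratio is a statistical outlier from its plate by either plate-standardised score or position-corrected B-score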
Target sequence (O95180 whole entry, looked up): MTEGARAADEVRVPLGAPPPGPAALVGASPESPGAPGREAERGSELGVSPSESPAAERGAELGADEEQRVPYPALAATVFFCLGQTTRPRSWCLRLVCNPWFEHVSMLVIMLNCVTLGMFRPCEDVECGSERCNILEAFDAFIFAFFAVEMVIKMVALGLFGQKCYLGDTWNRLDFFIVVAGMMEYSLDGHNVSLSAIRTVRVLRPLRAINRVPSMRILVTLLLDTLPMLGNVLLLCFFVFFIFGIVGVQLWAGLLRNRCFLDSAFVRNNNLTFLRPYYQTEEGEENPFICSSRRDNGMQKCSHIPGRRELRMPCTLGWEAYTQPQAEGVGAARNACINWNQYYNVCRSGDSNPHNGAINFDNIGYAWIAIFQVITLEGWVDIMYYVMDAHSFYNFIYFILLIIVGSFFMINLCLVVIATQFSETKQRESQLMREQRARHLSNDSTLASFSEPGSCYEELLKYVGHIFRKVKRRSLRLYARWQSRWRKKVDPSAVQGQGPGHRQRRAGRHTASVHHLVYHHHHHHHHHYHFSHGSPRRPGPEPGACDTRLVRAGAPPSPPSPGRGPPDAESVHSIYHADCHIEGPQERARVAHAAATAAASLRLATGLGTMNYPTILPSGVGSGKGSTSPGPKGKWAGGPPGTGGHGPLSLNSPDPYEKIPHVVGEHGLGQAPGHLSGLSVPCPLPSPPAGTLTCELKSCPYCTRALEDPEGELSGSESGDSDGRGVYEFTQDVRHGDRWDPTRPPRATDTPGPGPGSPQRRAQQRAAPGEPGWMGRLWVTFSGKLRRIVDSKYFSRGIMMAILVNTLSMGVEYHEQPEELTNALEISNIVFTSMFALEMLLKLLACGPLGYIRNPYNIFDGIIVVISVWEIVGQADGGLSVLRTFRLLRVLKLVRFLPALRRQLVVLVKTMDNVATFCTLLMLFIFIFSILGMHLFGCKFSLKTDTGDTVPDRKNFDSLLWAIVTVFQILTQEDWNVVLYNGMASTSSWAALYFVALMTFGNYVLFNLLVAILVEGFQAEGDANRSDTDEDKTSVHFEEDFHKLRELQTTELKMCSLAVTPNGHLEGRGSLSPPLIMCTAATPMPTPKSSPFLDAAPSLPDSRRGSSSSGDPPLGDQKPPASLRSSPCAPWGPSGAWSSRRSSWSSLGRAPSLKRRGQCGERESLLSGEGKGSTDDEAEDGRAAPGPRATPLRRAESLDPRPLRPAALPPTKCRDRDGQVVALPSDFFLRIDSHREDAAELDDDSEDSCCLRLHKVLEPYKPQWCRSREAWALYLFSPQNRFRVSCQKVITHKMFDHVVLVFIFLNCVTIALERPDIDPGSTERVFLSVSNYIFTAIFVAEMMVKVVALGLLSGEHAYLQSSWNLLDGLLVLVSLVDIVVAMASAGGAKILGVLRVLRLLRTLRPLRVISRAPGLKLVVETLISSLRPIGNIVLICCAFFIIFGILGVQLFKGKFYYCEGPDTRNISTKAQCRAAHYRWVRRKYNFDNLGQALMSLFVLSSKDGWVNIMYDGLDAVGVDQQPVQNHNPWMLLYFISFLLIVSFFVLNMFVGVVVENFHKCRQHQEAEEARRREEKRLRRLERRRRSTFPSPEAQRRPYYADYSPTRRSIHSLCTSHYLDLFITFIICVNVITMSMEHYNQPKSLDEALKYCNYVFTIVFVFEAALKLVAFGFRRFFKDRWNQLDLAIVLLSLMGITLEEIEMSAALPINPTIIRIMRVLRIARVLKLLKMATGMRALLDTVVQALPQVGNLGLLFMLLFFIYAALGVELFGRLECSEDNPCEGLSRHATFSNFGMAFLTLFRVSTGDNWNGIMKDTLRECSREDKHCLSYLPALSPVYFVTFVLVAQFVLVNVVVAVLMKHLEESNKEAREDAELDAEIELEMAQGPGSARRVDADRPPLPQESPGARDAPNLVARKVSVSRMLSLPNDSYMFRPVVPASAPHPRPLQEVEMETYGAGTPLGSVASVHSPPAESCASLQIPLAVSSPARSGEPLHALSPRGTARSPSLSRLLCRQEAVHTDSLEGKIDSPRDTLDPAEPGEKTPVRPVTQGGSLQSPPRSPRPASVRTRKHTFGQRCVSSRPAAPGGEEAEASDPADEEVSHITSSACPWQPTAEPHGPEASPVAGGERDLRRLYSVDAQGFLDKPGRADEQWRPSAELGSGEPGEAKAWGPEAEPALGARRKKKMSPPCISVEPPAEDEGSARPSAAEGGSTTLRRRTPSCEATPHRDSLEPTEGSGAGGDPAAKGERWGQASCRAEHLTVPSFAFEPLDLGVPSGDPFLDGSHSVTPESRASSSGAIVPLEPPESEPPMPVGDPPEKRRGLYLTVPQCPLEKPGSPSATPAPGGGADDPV
HCT116 bCat-KO: beta-catenin-lacking colon tumor cell growth suppression; 140,000 tested, 1.5% active; HCT116 beta-catenin knockout viability, CellTiter-Glo, 60 h; stronger effect = lower value; viability, % at 10 µM;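 active = viability at or under a set limit, the compound median less 4 SD, cut at about 6% in these data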;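 also: 0% = Hyamine 1622 control at 20 µM and 100% = untreated cell control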
H69AR inhibit: growth inhibitors of human H69AR lung tumor cells | H69AR lung tumor viability, ATP luminescence, 72 h; stronger effect = lower value | viability, % at 10 µM | 85,000 tested, 6% active;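 active = viability at or below 40%; inactive = viability above 40%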;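 also: multidrug resistant small cell line overexpressing MRP-1 efflux transporter; 100% = mean luminescence of untreated control wells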
Fibroblast inh: blocks proliferation of human lung fibroblasts | LL 47 human lung fibroblast viability, ATP luminescence; stronger effect = lower value | viability, % at 10 µM | 85,000 tested, 1.1% active;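 active = viability at or below 50% in the single dose screen; inactive = viability above 50%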;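 also: compound exposure lasted 72 h before the ATP readout; 100% = median luminescence of untreated cell-only wells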
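Material: human LL 47 lung fibroblast cells; quantity: 1,150 cells/well; medium: IMEM plus 15% FBS; doses: 0.1% DMSO in all compound wells; timing: overnight attachment after seeding, then 72 h compound exposure at 37 °C; detection: CellTiter-Glo luminescence; measure: % viability of median cell-only signal; controls: cell-only wells, no compound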
HCT116 PTEN-null: growth suppressors of cells with PTEN tumor suppressor deletion; HCT116 PTEN-null viability, CellTiter-Glo, 60 h; stronger effect = lower value; viability, % at 10 µM; 140,000 tested, 1.2% active; AID 827;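 active = viability at or below a set limit, 4 SD under the median of all tested compounds, cut at about 3.7% in these data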;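 also: PTEN knockout HCT116 line with beta catenin targeted HCT116 as companion control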
The depositor's hits bear a star.

For COc1ccccc1NC(=O)Nc1ccc(Br)cn1 the results were HUVEC prolif 384 87, Cav32 inh 0.27, HCT116 bCat-KO 90, H69AR inhibit 62, Fibroblast inh 95 and HCT116 PTEN-null 98.
Screening CC(C)(C)N(NC(=O)Nc1ccc(Cl)c(Cl)c1)C(=O)c1ccccc1 returned Cav32 inh -2.6, HCT116 bCat-KO 9 and HCT116 PTEN-null 3.4*.
Screening Cc1ccc(C2=C/C(=C/c3cccs3)C(=O)O2)cc1 returned HCT116 bCat-KO 91 and HCT116 PTEN-null 93.
Screening CCOC(=O)N1CCc2c(sc3c2C(=O)NC(c2ccc(-c4ccc(Cl)cc4)o2)N3)C1 (stereo not drawn) returned HUVEC prolif 384 89, H69AR inhibit 30* and Fibroblast inh 53.
For CCCCOC(=O)Cn1c(=O)n(CC(=O)OCCCC)c2ccccc21 the results were HUVEC prolif 384 99, Cav32 inh -6.4*, HCT116 bCat-KO 89, H69AR inhibit 101, Fibroblast inh 101 and HCT116 PTEN-null 84.
`O=C(CSc1nnc(-c2ccccc2O)o1)Oc1ccc(OCc2ccccc2)cc1` gave HUVEC prolif 384 50, Cav32 inh 0.0093, HCT116 bCat-KO 77, H69AR inhibit 27*, Fibroblast inh 70 and HCT116 PTEN-null 69.
For N#Cc1nc(COc2ccc(-c3ccccc3)cc2)oc1NCCCN1CCOCC1 the results were HUVEC prolif 384 6.3*, Cav32 inh -1.9, HCT116 bCat-KO 25, H69AR inhibit 49, Fibroblast inh 103 and HCT116 PTEN-null 33.
O=C(O)C1C2CCC(O2)C1C(=O)NCc1ccc(Cl)cc1 (stereo not drawn) was read as HCT116 bCat-KO 91 and HCT116 PTEN-null 91.
For CCOC(=O)c1c(CSc2ccccc2)oc2ccc(O)cc12 the results were HCT116 bCat-KO 85 and HCT116 PTEN-null 94.
`Cc1ccc(S(=O)(=O)/N=C(\CN2CCCCC2)N2CCOCC2)cc1` gave HUVEC prolif 384 116, Cav32 inh 1.1, HCT116 bCat-KO 84, H69AR inhibit 96, Fibroblast inh 99 and HCT116 PTEN-null 97.
Cc1cc(C)cc(NS(=O)(=O)c2ccc(NC(=S)NC(=O)c3cccs3)cc2)c1 was read as HCT116 bCat-KO 57 and HCT116 PTEN-null 63.
Screening O=C(COC(=O)C1(c2ccc(F)cc2)CCCC1)NC1CC1 returned Cav32 inh 1.1, HCT116 bCat-KO 85 and HCT116 PTEN-null 93.
For COC(=O)c1ccc(COc2ccccc2/C=C(\C#N)C(=O)Nc2c(C)cc(C)cc2C)cc1 the results were HCT116 bCat-KO 1.4* and HCT116 PTEN-null 1.1*.
For COc1ccc(N2CCN(C(c3ccccc3)c3nnnn3Cc3ccc(F)cc3)CC2)cc1 (stereo not drawn) the results were HUVEC prolif 384 109, Cav32 inh -4.6*, HCT116 bCat-KO 90, H69AR inhibit 94, Fibroblast inh 100 and HCT116 PTEN-null 70.
`Cc1ccc(NC(=O)CSc2nnc(Cn3c(=O)sc4ccccc43)n2C)cc1Cl` gave HUVEC prolif 384 44, HCT116 bCat-KO 85, H69AR inhibit 29*, Fibroblast inh 99 and HCT116 PTEN-null 95.
O=C(NCC1CCN(c2ccc(S(=O)(=O)N3CCOCC3)cc2)CC1)c1ccc(Cl)cc1 was read as HUVEC prolif 384 88, Cav32 inh -5.4*, HCT116 bCat-KO 62, H69AR inhibit 35*, Fibroblast inh 86 and HCT116 PTEN-null 57.
Screening Clc1cccc(Cl)c1COn1nnc2ccccc21 returned HUVEC prolif 384 41, Cav32 inh -2.9, HCT116 bCat-KO 14, H69AR inhibit 35*, Fibroblast inh 63 and HCT116 PTEN-null 19.
For COc1ccc2c(c1)c(=O)oc1cc(OCC(=O)N3CCc4ccccc4C3)ccc12 the results were HUVEC prolif 384 56, Cav32 inh -3.3, HCT116 bCat-KO 90, H69AR inhibit 29*, Fibroblast inh 97 and HCT116 PTEN-null 84.
CC(C)CC(C(=O)Nc1oc(-c2ccccc2)c(-c2ccccc2)c1C#N)N1C(=O)c2ccccc2C1=O (stereo not drawn) was read as HUVEC prolif 384 82, Cav32 inh -3.4, HCT116 bCat-KO 97, H69AR inhibit 91, Fibroblast inh 89 and HCT116 PTEN-null 88.
`O=C(/C=C/c1c(F)cccc1Cl)Nc1ncccn1` gave HCT116 bCat-KO 85 and HCT116 PTEN-null 86.
Screening Fc1ccccc1CSc1nnc(-c2cnccn2)n1Cc1ccco1 returned HUVEC prolif 384 98, HCT116 bCat-KO 93, H69AR inhibit 74, Fibroblast inh 103 and HCT116 PTEN-null 89.
`Cc1ccc(S(=O)(=O)Oc2ccc3c(c2)O/C(=C\c2cccnc2)C3=O)cc1` gave HUVEC prolif 384 99, Cav32 inh -1.7, HCT116 bCat-KO 81, H69AR inhibit 25*, Fibroblast inh 96 and HCT116 PTEN-null 89.
Screening Cc1nnnn1CC(=O)Nc1ccccc1[N+](=O)[O-] returned HCT116 bCat-KO 94 and HCT116 PTEN-null 97.
Screening O=C(COC(=O)Cc1ccc(S(=O)(=O)N2CCOCC2)s1)NCc1ccc(Cl)cc1 returned Cav32 inh 0.83, HCT116 bCat-KO 97 and HCT116 PTEN-null 106.
CCCC(=O)Nc1sc2c(c1C#N)CCCCC2 was read as HUVEC prolif 384 82, Cav32 inh -0.83, HCT116 bCat-KO 0.9*, H69AR inhibit 99, Fibroblast inh 100 and HCT116 PTEN-null 1.0*.
Screening O=C(Nc1ccc2snnc2c1)Nc1cccc2ccccc12 returned HUVEC prolif 384 60, Cav32 inh -0.81, HCT116 bCat-KO 9, H69AR inhibit 9.3*, Fibroblast inh 92 and HCT116 PTEN-null 4.
Screening Cc1ccc(Cl)c(NC(=O)COC(=O)c2ccccc2C(=O)c2ccc(Cl)c([N+](=O)[O-])c2)c1Cl returned HCT116 bCat-KO 2.1* and HCT116 PTEN-null 2.0*.
Screening COc1cc(NC(=O)c2cc(-c3cccs3)on2)cc(OC)c1OC returned HUVEC prolif 384 67, HCT116 bCat-KO 59, H69AR inhibit 23*, Fibroblast inh 96 and HCT116 PTEN-null 55.
Cc1nn(C)c(Oc2ccc(Cl)cc2)c1C(=O)Nc1ccc(F)cc1F was read as Cav32 inh -1.7, HCT116 bCat-KO 98 and HCT116 PTEN-null 94.
COc1ccc(N2CCN(c3cc(=O)n(Cc4ccc(F)cc4)c(=O)[nH]3)CC2)cc1 was read as HUVEC prolif 384 100, Cav32 inh -4.9*, HCT116 bCat-KO 77, H69AR inhibit 81, Fibroblast inh 85 and HCT116 PTEN-null 74.
